Screening data deposited in PubChem BioAssay by several laboratories.
EBNA-1 inh – blocks EBNA-1 binding to DNA. AID 1950. inhibition, % at 14.8 µM. EBNA-1 DNA binding, fluorescence polarization. 300,000 tested, 0.34% active; in the data active means inhibition above about 28%
HCV core dimer – blocks dimerization of HCV core protein; TR-FRET GST/Flag-core106 dimerization, 1536-well; inhibition, % at 5 µM; 300,000 tested, 0.33% active; AID 1899;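 active means inhibition above the mean of all tested compounds plus 3 SD, set per screening campaign, cut at about 45% in these data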
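System: GST-tagged and Flag-tagged HCV core protein residues 1-106 / Input: core106 proteins, GST 13.5 nM and Flag 17 nM / Buffer or medium: KF-containing HEPES buffer, pH 7.45, DTT, CHAPS, BSA / Probe or stimulus: Eu-anti-GST and XL665-anti-Flag labelled anti-tag antibodies / Schedule: 4 h, 22.5 °C incubation / Technique: TR-FRET 671 and 617 nm emission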
HCV NS3 hel inh – inhibitors of Hepatitis C virus NS3 helicase | inhibition, % at 10.9 µM | 290,000 tested, 0.56% active | AID 1800 | NS3 helicase DNA unwinding, Cy5 molecular beacon fluorescence;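 active means inhibition above the mean of all tested compounds plus 3 SD, set per campaign, cut at about 35% in these data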
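Test system: hepatitis C virus NS3 helicase domain fragment enzyme. Also added: annealed dual-labelled DNA beacon duplex, ATP-started. Timing: 60 min unwinding reaction at 25 °C after ATP addition. Technique: Cy5 fluorescence. Measure: % inhibition of unwinding.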
ALR H2O2 inh – human ALR oxidase inhibition via reduced H2O2; AID 485317; 290,000 tested, 3.8% active; purified ALR, DTT oxidation, H2O2 HRP-luminol luminescence; P55789; inhibition, % (test concentration not listed);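 active means mean replicate inhibition above about 79%, with every replicate also reaching it, limit read from the data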
Target sequence (P55789 whole entry, looked up): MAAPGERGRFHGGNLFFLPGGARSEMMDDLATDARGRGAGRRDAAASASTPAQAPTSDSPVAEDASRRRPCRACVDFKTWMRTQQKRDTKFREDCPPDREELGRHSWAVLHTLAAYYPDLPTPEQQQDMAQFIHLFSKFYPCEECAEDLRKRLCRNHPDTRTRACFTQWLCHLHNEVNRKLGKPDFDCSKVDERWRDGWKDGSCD
ZTA DNA inh – blocks Epstein-Barr virus ZTA, an EBNA-1 counter-screen; P03206; ZTA-DNA binding, fluorescence polarization; inhibition, % at 11 µM; 320,000 tested, 0.15% active; in the data active means inhibition above about 33%
PfM18AAP inh-1 – PfM18AAP enzyme inhibition; recombinant PfM18AAP, H-Glu-NHMec fluorogenic cleavage; inhibition, % at 7.35 µM; 290,000 tested, 1.2% active; AID 1822;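 active means inhibition above the campaign mean inhibition over all tested compounds plus 3 SD, cut at about 28% in these data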
PfM18AAP inh-2 – PfM18AAP inhibition, confirmation. shares compounds with PfM18AAP inh-1. recombinant PfM18AAP, H-Glu-NHMec fluorogenic cleavage. inhibition, % at 7.35 µM. 2,400 tested, 28% active;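 active means mean inhibition over replicate wells above the hit cutoff set for the earlier primary screen, cut at about 29% in these data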
CTSL1 counter – Cathepsin L (human) inhibition, confirmation. purified cathepsin L1, Z-Leu-Arg-MCA fluorescence. inhibition, % at 5.96 µM. 2,400 tested, under 10 active. shares compounds with PfM18AAP inh-1;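 active means average inhibition across replicates above the hit cutoff set in the earlier primary screen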
Target sequence (P07711 whole entry, looked up): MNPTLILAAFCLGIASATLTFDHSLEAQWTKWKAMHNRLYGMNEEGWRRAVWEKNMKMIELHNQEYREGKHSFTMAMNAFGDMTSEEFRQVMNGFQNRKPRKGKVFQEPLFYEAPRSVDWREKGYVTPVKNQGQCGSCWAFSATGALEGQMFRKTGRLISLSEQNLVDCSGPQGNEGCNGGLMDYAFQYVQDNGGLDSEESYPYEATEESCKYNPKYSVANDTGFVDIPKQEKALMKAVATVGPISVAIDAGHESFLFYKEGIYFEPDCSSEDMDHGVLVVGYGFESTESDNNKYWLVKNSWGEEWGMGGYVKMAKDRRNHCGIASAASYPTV
A number is an active result; . = inactive; / = no result given. Rows were chosen to be rich in hits. Some 5.2% of all compounds tested hit in one or more screens of this group.

SMILES	EBNA-1 inh	HCV core dimer	HCV NS3 hel inh	ALR H2O2 inh	ZTA DNA inh	PfM18AAP inh-1	PfM18AAP inh-2	CTSL1 counter
Cc1noc(NS(=O)(=O)c2ccc(NC(=O)c3ccoc3C)cc2)c1C	.	.	.	.	.	.	/	/
COc1cc(/C=N/Nc2ncc(C(F)(F)F)cc2Cl)cc(OC)c1O	.	.	.	99	.	35	31	.
O=C(Nc1nc(=O)c2ccccc2s1)c1ccc(F)cc1	.	.	.	.	.	42	.	.
Cc1ccc(C(=O)n2nc(-c3ccccc3)nc2NCc2ccco2)cc1	.	.	.	.	.	.	/	/
Cc1[nH]nc2c1C(c1cccs1)C(C#N)=C(N)O2 (centres undefined)	.	.	.	.	.	35	.	.
Cc1cc(C(=O)CSc2nc(N)cc(N)n2)c(C)n1C1CC1	.	.	.	.	.	36	.	.
COC(=O)/C=C/c1ccc(OC(=O)OC)c(OC(=O)OC)c1	.	.	.	98	.	75	34	.
S=c1[nH]nc(Cn2cnc3ccccc32)n1-c1ccccc1	.	.	.	.	.	42	.	.
CNC(=S)NNC(=O)c1c(C)nc2cc(C)ccn12	.	.	.	.	.	47	.	.
CC(C(=O)Nc1ncn[nH]1)N1C(=O)c2ccccc2C1=O (centres undefined)	.	.	.	.	.	51	51	.
CC12CC3CC(C)(C1)CC(C(=O)N1CCN(C(=O)c4ccco4)CC1)(C3)C2	.	.	.	.	.	.	/	/
COc1ccc(-c2cc(=O)oc3cc(OC(C)C(=O)O)ccc23)cc1 (centres undefined)	.	.	.	.	.	.	/	/
COC(=O)c1sc(NC(=O)COc2cccc(C)c2)nc1C	.	.	.	.	.	.	/	/
COc1ccccc1-c1cn[nH]c1-c1ccc(OCc2ccc(F)cc2)cc1O	.	.	.	/	.	.	/	/
CCOc1cccc2cc(C(=O)NCc3ccc(C)cc3)c(=N)oc12	.	.	.	.	.	.	/	/
CCN(Cc1ccccc1)S(=O)(=O)c1c(C)[nH]c(C)c1C(=O)N1CCCCC1	.	.	.	.	.	.	/	/
S=C(NCC1CCCO1)Nc1cccc(Cl)c1 (centres undefined)	.	.	.	.	.	.	/	/
Cc1ccc(-c2cc(C(=O)OCC(=O)NC3CC3)c3ccccc3n2)cc1	/	/	/	/	.	/	/	/
O=c1[nH][nH]c2cc(=O)n(-c3cccc(C(F)(F)F)c3)nc12	.	.	.	.	.	.	/	/
O=c1nc(N/N=C/C=C/c2ccccc2)cn[nH]1	.	.	.	.	.	41	.	.
Cc1c(C(C)NC(=O)c2cc(COc3cccc4cnccc34)on2)cnn1C (centres undefined)	.	.	.	.	.	.	/	/
COC(=O)c1ccccc1NC(=O)C/C(C)=N/NC(=O)CC#N	.	.	.	.	.	38	.	.
CCC(=O)Nn1c(C)nnc1C	.	.	.	.	.	.	/	/
Cc1ccc(CNC(=O)CSc2nc3ccccc3c(=O)n2CCCO)cc1	.	.	.	.	.	.	/	/
Cn1cc(P(=O)(N2CCOCC2)N2CCOCC2)cc1P(=S)(N1CCOCC1)N1CCOCC1	.	.	.	/	.	37	.	.
SMILES	EBNA-1 inh	HCV core dimer	HCV NS3 hel inh	ALR H2O2 inh	ZTA DNA inh	PfM18AAP inh-1	PfM18AAP inh-2	CTSL1 counter
Cc1ccc(NC(=S)N2CCOCC2)cc1	.	.	.	.	.	.	/	/
c1ccc(-c2cc3c(N4CCCC4)ncnc3s2)cc1	.	.	.	.	.	.	/	/
Nn1cnnc1N/N=C/c1ccc(Cl)c([N+](=O)[O-])c1	.	.	.	.	.	57	.	.
Cc1cccc(-n2ccnc2SCC(=O)Nc2ccc3c(c2)OCCO3)c1	.	.	.	/	.	.	/	/
O=C(Nc1ccc(Br)cc1F)c1cccnc1	.	.	.	.	.	.	/	/
O=c1[nH]c(=S)[nH]nc1Cc1ccccc1	.	.	.	.	.	38	.	.
CNC(=S)NNC(=O)c1ccc2c(c1)OCO2	.	.	.	.	.	35	.	.
COc1ccc(Cl)cc1N(CC(=O)N1CCCCCC1)S(C)(=O)=O	.	.	.	.	.	.	/	/
O=C(O)/C=C/C(=O)NCc1cn(-c2ccccc2)nc1-c1cccc(Br)c1	.	.	.	.	.	36	.	.
BrC(=C\c1ccccc1)/C=N/n1cnnc1	/	/	.	/	/	68	61	.
O=C(CNC(=O)c1ccc(Br)cc1)NCC(=O)OCC(=O)c1ccc([N+](=O)[O-])cc1	.	.	.	.	.	38	.	.
O=C1CCC(=O)N1CNc1ccccn1	.	.	.	/	.	.	/	/
O=C1N(c2ccc(Cl)c(Cl)c2)CN(Cc2ccccc2)CN1n1cnnc1	.	.	.	.	.	70	55	.
CN(C)CCCNc1ncnc2sc(-c3ccccc3)cc12	.	.	.	/	.	.	/	/
O=C(O)c1ccccc1NS(=O)(=O)c1cccc(NS(=O)(=O)c2cc(Br)ccc2Br)c1	/	/	/	.	/	/	/	/
O=C(NCCc1ccc(O)c(O)c1)C1COc2ccccc2O1 (centres undefined)	.	.	.	/	.	80	62	.
O=C(COc1ccc(F)cc1)c1c(O)cc(O)cc1O	.	.	.	.	.	33	.	.
CCc1ccccc1NC(=O)C1CCCN(S(=O)(=O)c2ccc3c(c2)CC(C)N3C(C)=O)C1 (centres undefined)	.	.	.	/	.	.	/	/
Cc1cc(OCC(=O)NCc2ccccn2)c2c(C)cc(=O)oc2c1	.	.	.	.	.	.	/	/
N#C/C(=C(/O)CSc1ncn[nH]1)c1nc2ccccc2[nH]1	.	.	.	.	.	64	.	.
Cc1ccc2nc(/C(C#N)=C/c3ccc(O)c(O)c3)[nH]c2c1	.	.	.	89	.	60	36	.
COc1cccc(/C=N/Nc2nnc(C)n2N)c1OCc1ccccc1Cl	.	.	.	.	.	41	.	.
COCCCNC(=O)C1CCN(C(=O)c2oc3cc4sc(N(C)C)nc4cc3c2C)CC1	.	.	.	.	.	.	/	/
O=C(Cn1nc(C(=O)O)c2ccccc2c1=O)Nc1ccc(Cl)c(S(=O)(=O)N2CCOCC2)c1	/	/	/	.	/	/	/	/
Oc1ccc(/C=N/Nc2nn3cnnc3c3ccccc23)cc1	.	.	.	.	.	33	.	.
O=c1nc(N/N=C/c2c[nH]c3ccccc23)cn[nH]1	.	.	.	.	.	40	.	.
Cc1cc(C(=O)CSc2nc(N)cc(N)n2)c(C)n1-c1cccc(F)c1	.	.	.	.	.	34	.	.
